Key:
[1] = folding enthalpy; higher = less favourable; fluorescence melt of hairpins on a sequencing array, two-state fit; conditions: sodium 0.088 M
Procedure, shortened: (§1)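 Bootstrapped two-state fits yielded melting temperature and folding enthalpy for library hairpins. Cy3 fluorescence, with annealed Cy3 and quencher oligos, was imaged on a sequenced MiSeq flow cell in 50 mM Na-HEPES pH 8.0, 25 mM NaCl in 2.5 °C steps up to 60 °C, and normalised to pre-quench Cy3 and to control constructs. Four replicates were combined by inverse variance, and fitted temperatures were raised by 9.35 °C to match UV melts.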

[2] = melting temperature; fluorescence melt of hairpins on a sequencing array, two-state fit, raised by 9.35 °C to match UV melts; conditions: sodium 0.088 M
Procedure, shortened: as §1

Row | Sequence | folding enthalpy [1] | Tm [2]
1 | GATCTTATGAAAGATC ((((((....)))))) | -128 kJ/mol | 40.6 °C
2 | GATCTTCACGAAGATC ((((((....)))))) | -168 kJ/mol | 49.2 °C
3 | GATCTTCACTAAGATC ((((((....)))))) | -124 kJ/mol | 43.9 °C
4 | GATCTTCATAAGATC ((((((...)))))) | -119 kJ/mol | 43.4 °C
5 | GATCTTCATGAAGATC ((((((....)))))) | -181 kJ/mol | 51.1 °C
6 | GATCTTCCCGAAGATC ((((((....)))))) | -171 kJ/mol | 49.4 °C
7 | GATCTTCCGGAAGATC ((((((....)))))) | -231 kJ/mol | 53.1 °C
8 | GATCTTCGTTAAGATC ((((((....)))))) | -135 kJ/mol | 43 °C
9 | GATCTTCTACAAGATC ((((((....)))))) | -127 kJ/mol | 41.9 °C
10 | GATCTTCTATAAGATC ((((((....)))))) | -127 kJ/mol | 43.5 °C
11 | GATCTTCTGTAAGATC ((((((....)))))) | -145 kJ/mol | 43.1 °C
12 | GATCTTCTTAAAGATC ((((((....)))))) | -137 kJ/mol | 46 °C
13 | GATCTTCTTTAAGATC ((((((....)))))) | -159 kJ/mol | 43.3 °C
14 | GATCTTGAACAAGATC ((((((....)))))) | -146 kJ/mol | 49.2 °C
15 | GATCTTGACAAAGATC ((((((....)))))) | -184 kJ/mol | 52.7 °C
16 | GATCTTGATGAAGATC ((((((....)))))) | -97.9 kJ/mol | 44.1 °C
17 | GATCTTGCATAAGATC ((((((....)))))) | -167 kJ/mol | 50.9 °C
18 | GATCTTGCCAAGATC ((((((...)))))) | -109 kJ/mol | 47.5 °C
19 | GATCTTGCGTAAGATC ((((((....)))))) | -166 kJ/mol | 43.6 °C
20 | GATCTTGCTAAAGATC ((((((....)))))) | -159 kJ/mol | 53.2 °C
21 | GATCTTGCTAAGATC ((((((...)))))) | -133 kJ/mol | 45.4 °C
22 | GATCTTGTAAAGATC ((((((...)))))) | -182 kJ/mol | 53.8 °C
23 | GATCTTGTCAAAGATC ((((((....)))))) | -175 kJ/mol | 54.8 °C
24 | GATCTTGTGGAAGATC ((((((....)))))) | -123 kJ/mol | 41.3 °C

Row | Sequence | folding enthalpy [1] | Tm [2]
25 | GATCTTTAACAAGATC ((((((....)))))) | -136 kJ/mol | 38.1 °C
26 | GATCTTTCGGAAGATC ((((((....)))))) | -140 kJ/mol | 43.9 °C
27 | GATCTTTCTCAAGATC ((((((....)))))) | -140 kJ/mol | 42.6 °C
28 | GATCTTTGACAAGATC ((((((....)))))) | -105 kJ/mol | 39.4 °C
29 | GATCTTTGATAAGATC ((((((....)))))) | -107 kJ/mol | 42.6 °C
30 | GATCTTTGTGAAGATC ((((((....)))))) | -175 kJ/mol | 47.7 °C
31 | GATCTTTGTTAAGATC ((((((....)))))) | -141 kJ/mol | 44 °C
32 | GATCTTTTGAAGATC ((((((...)))))) | -116 kJ/mol | 43.6 °C
33 | GATCTTTTTCAAGATC ((((((....)))))) | -141 kJ/mol | 42.3 °C
34 | GATGAAGAAATTCATC ((((((....)))))) | -104 kJ/mol | 43.3 °C
35 | GATGACACGAAAGTGATC (((..(((....)))))) | -47.6 kJ/mol | 30.9 °C
36 | GATGACGAAAGTCATC ((((((....)))))) | -152 kJ/mol | 67.4 °C
37 | GATGACGGAAACGTTATC (((.(((....))).))) | -124 kJ/mol | 46.2 °C
38 | GATGAGCGAAAGCTGATC (((.(((....))).))) | -92.3 kJ/mol | 45.9 °C
39 | GATGATGCGAAAGCAATC (((..(((....)))))) | -57.2 kJ/mol | 37.6 °C
40 | GATGCAGGAAACTACATC ((((.((....)).)))) | -128 kJ/mol | 36.4 °C
41 | GATGCAGGAAACTGTATC (((.(((....))).))) | -140 kJ/mol | 44.9 °C
42 | GATGCAGGAAACTGTGTC ((..(((....)))..)) | -113 kJ/mol | 35.5 °C
43 | GATGCCGAAAGGCAAATC ((((((....)))..))) | -43.7 kJ/mol | 35.4 °C
44 | GATGCCGAAAGGCACATC ((((((....)))..))) | -36.1 kJ/mol | 33.3 °C
45 | GATGCCGAAAGGCGCATC ((((((....)))..))) | -37.7 kJ/mol | 32.6 °C
46 | GATGCCGAAAGGCTAATC ((((((....)))..))) | -40.3 kJ/mol | 30.1 °C
47 | GATGCCGAAAGGCTCATC ((((((....)))..))) | -43.4 kJ/mol | 32.7 °C
48 | GATGCCGGAAACGGCACC (.(((((....))))).) | -40.7 kJ/mol | 44.5 °C

Row | Sequence | folding enthalpy [1] | Tm [2]
49 | GATGCCGGAAACGGCGTC ((.((((....)))).)) | -88.9 kJ/mol | 62.6 °C
50 | GATGCGCGAAAGCGAATC (((.(((....))).))) | -93.4 kJ/mol | 57.2 °C
51 | GATGCGCGAAAGCGGATC (((.(((....))).))) | -128 kJ/mol | 64.5 °C
52 | GATGCTGGAAACAGTGTC ((..(((....)))..)) | -110 kJ/mol | 37.8 °C
53 | GATGGACCGAAAGGTATC (((..(((....)))))) | -46.5 kJ/mol | 26.8 °C
54 | GATGGAGGAAACTCCACC (.(((((....))))).) | -68.2 kJ/mol | 34.1 °C
55 | GATGGAGGAAACTCCATC (((((((....))))))) | -161 kJ/mol | 59 °C
56 | GATGGCCGAAAGGCTATC (((.(((....))).))) | -116 kJ/mol | 57.5 °C
57 | GATGGCGAAAGCCAAATC ((((((....)))..))) | -39.2 kJ/mol | 33.9 °C
58 | GATGGCGAAAGCCCATC ((((((....))).))) | -69.5 kJ/mol | 52.4 °C
59 | GATGGCGAAAGCCGGATC ((((((....)))..))) | -42.9 kJ/mol | 37 °C
60 | GATGGCGGAAACACCATC (((((.(....).))))) | -144 kJ/mol | 47.2 °C
61 | GATGGGCGAAAGCCGATC (((.(((....))).))) | -78.5 kJ/mol | 52.7 °C
62 | GATGGTGGAAACACTGTC ((..(((....)))..)) | -64.7 kJ/mol | 35.8 °C
63 | GATGTAGAAATACATC ((((((....)))))) | -127 kJ/mol | 45.7 °C
64 | GATGTAGGAAACCACATC (((((.(....).))))) | -143 kJ/mol | 37.6 °C
65 | GATGTCGGAAACGACATC (((((((....))))))) | -152 kJ/mol | 68.4 °C
66 | GATGTCGGAAACGGCATC ((((.((....)).)))) | -194 kJ/mol | 54.4 °C
67 | GATGTGAAAACATC (((((....))))) | -119 kJ/mol | 49 °C
68 | GATGTGGAAACACATC ((((((....)))))) | -149 kJ/mol | 57.1 °C
69 | GATGTTACGAAAGTAATC (((..(((....)))))) | -56.5 kJ/mol | 26.9 °C
70 | GATGTTGGAAACAACACC (.(((((....))))).) | -65.1 kJ/mol | 34.8 °C

Reference: the array DNA melting data of Ke et al. (doi:10.1101/2024.01.08.574731)
